Experimental data reported in paper PMC4576993 (Leukemia, 2011).
“Also recorded” adds a separate entry of the source. Like-named read-outs stand apart in the source and are kept apart here.

Tests used:
[1] = Plasma vosaroxin pharmacokinetics in patients; type: in vivo, human; conditions: for half-life: T1/2, mean
[2] = type: in vivo, human
Summary of the method: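 Open-label 3+3-type escalation in cohorts of 3–6, starting at 18 mg/m2 weekly (days 1, 8, 15) or 9 mg/m2 twice weekly (days 1, 4, 8, 11), 28-day cycles, with modified Fibonacci increments. A cohort was expanded to 6 on any DLT. MTD was the level below that with ≥2/6 DLTs. DLT was assessed in cycle 1 through day 29. Toxicity was graded by NCI CTCAE v3.0. One 25% dose reduction was allowed, with supportive care permitted.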

[3] = Renal excretion of vosaroxin and metabolites in urine, 24 h after first dose; type: in vivo, human; conditions: 24 h after first dose, 18 and 27 mg/m^2 weekly, eight patients
MV4-11 AML cell line = conditions: in vitro; cited from earlier work
[4] = rat tissue distribution studies; no reference given; cited from earlier work
p53 = conditions: cited from earlier work
bone marrow = conditions: at its MTD, normal mouse model; cited from earlier work
[5] = twice weekly (n = 31), Grade 1 or 2
[6] = twice weekly (n = 31), Grade ≥3
[7] = two patients with CR, weekly schedule

CN[C@H]1CN(c2ccc3c(=O)c(C(=O)O)cn(-c4nccs4)c3n2)C[C@@H]1OC [vosaroxin, (+)-1,4-dihydro-7-(trans-3-methoxy-4-methylamino-1-pyrrolidinyl)-4-oxo-1-(2-thiazolyl)-1,8-naphthyridine-3-carboxylic acid]
Differences in clearance based on age, sex, body weight or body surface area ([1]; age overall and <65 versus ≥65 years): No significant differences in clearance
Average total body clearance ([1]; all patients): 2 l/h/m^2
Induction or inhibition of vosaroxin metabolism after repeated doses ([1]; clearance compared weekly vs days 1, 4, 8 and 11): No induction or inhibition of vosaroxin metabolism was evident
Plasma exposure (AUC) versus dose ([1]; dose range 9–90 mg/m^2): dose proportional; also recorded: increased proportionally with an increase in dose
AUC(0-t) ([1]; human, plasma, intravenous, 72 mg/m2): 32500 ng·h/mL
AUC(0-inf) ([1]; human, plasma, intravenous, 72 mg/m2, AUCinf, mean, weekly, Day 1, 72 mg/m^2, N 11, cycle 1): 39400 ng·h/mL
clearance ([1]; human, plasma, intravenous, 72 mg/m2, CL, mean, weekly, Day 1, 72 mg/m^2, N 11, cycle 1): 69.3 mL/min
MRT ([1]; human, plasma, intravenous, 72 mg/m2, MRT, mean, weekly, Day 1, 72 mg/m^2, N 11, cycle 1): 33.9 h
Vd ([1]; human, plasma, intravenous, 72 mg/m2, Vss, mean, weekly, Day 1, 72 mg/m^2, N 11, cycle 1): 130 L
Cmax ([1]; human, plasma, intravenous, 72 mg/m^2): 1920 ng/mL
AUC(0-inf) ([1]; human, plasma, intravenous, AUCinf, mean, twice weekly, Day 1, 9–50 mg/m^2, N 31, cycle 1): 14200 ng·h/mL
AUC(0-inf) ([1]; human, plasma, intravenous, AUCinf, mean, twice weekly, Day 8, 9–50 mg/m^2, N 29, cycle 1): 15600 ng·h/mL
AUC(0-inf) ([1]; human, plasma, intravenous, AUCinf, mean, twice weekly, Day 11, 9–50 mg/m^2, N 28, cycle 1): 16000 ng·h/mL
clearance ([1]; human, plasma, intravenous, Average total body clearance, all patients): 66.7 mL/min
clearance ([1]; human, plasma, intravenous, CL, mean, twice weekly, Day 1, 9–50 mg/m^2, N 31, cycle 1): 72.8 mL/min
clearance ([1]; human, plasma, intravenous, CL, mean, twice weekly, Day 8, 9–50 mg/m^2, N 29, cycle 1): 75.7 mL/min
clearance ([1]; human, plasma, intravenous, CL, mean, twice weekly, Day 11, 9–50 mg/m^2, N 28, cycle 1): 75.3 mL/min
clearance ([1]; human, plasma, intravenous, CL, mean, weekly, Day 1, 18–90 mg/m^2, N 41, cycle 1): 65.3 mL/min
MRT ([1]; human, plasma, intravenous, MRT, mean, twice weekly, Day 1, 9–50 mg/m^2, N 31, cycle 1): 33.9 h
MRT ([1]; human, plasma, intravenous, MRT, mean, twice weekly, Day 8, 9–50 mg/m^2, N 29, cycle 1): 28.6 h
MRT ([1]; human, plasma, intravenous, MRT, mean, twice weekly, Day 11, 9–50 mg/m^2, N 28, cycle 1): 30.8 h
half-life ([1]; human, plasma, intravenous, twice weekly, Day 1, 9–50 mg/m^2, N 31, cycle 1): 26.6 h
half-life ([1]; human, plasma, intravenous, twice weekly, Day 4, 9–50 mg/m^2, N 30, cycle 1): 28.2 h
Vd ([1]; human, plasma, intravenous, Vss, mean, twice weekly, Day 1, 9–50 mg/m^2, N 31, cycle 1): 142 L
Vd ([1]; human, plasma, intravenous, Vss, mean, twice weekly, Day 8, 9–50 mg/m^2, N 29, cycle 1): 126 L
Vd ([1]; human, plasma, intravenous, Vss, mean, twice weekly, Day 11, 9–50 mg/m^2, N 28, cycle 1): 136 L
Drug accumulation (AUC72 ratio) day 11/day 1 ([1]; twice-weekly schedule, repeated doses, n=28, P<0.05): 1.2
Drug accumulation (AUC72 ratio) day 4/day 1 ([1]; twice-weekly schedule, repeated doses, n=29, P<0.05): 1.2
30-day all-cause mortality rate ([2]; 73 treated patients): 11%
Deaths within 30 days after the first dose ([2]; 73 treated patients): Eight
Abdominal pain, % of patients ([2]; Total (n = 73), All grades): 22%
Abdominal pain, No. of patients ([2]; Total (n = 73), All grades): 16
Anorexia, No. of patients ([2]; Total (n = 73), All grades): 30
Diarrhea, % of patients ([2]; Total (n = 73), All grades): 49%
Diarrhea, No. of patients ([2]; Total (n = 73), All grades): 36
Nausea, % of patients ([2]; Total (n = 73), All grades): 63%
Nausea, No. of patients ([2]; Total (n = 73), All grades): 46
Peripheral edema, % of patients ([2]; Total (n = 73), All grades): 34%
Peripheral edema, No. of patients ([2]; Total (n = 73), All grades): 25
Petechiae, % of patients ([2]; Total (n = 73), All grades): 21%
Petechiae, No. of patients ([2]; Total (n = 73), All grades): 15
Pleural effusion, % of patients ([2]; Total (n = 73), All grades): 22%
Pleural effusion, No. of patients ([2]; Total (n = 73), All grades): 16
Pyrexia, % of patients ([2]; Total (n = 73), All grades): 29%
Pyrexia, No. of patients ([2]; Total (n = 73), All grades): 21
Stomatitis, % of patients ([2]; Total (n = 73), All grades): 29%
Stomatitis, No. of patients ([2]; Total (n = 73), All grades): 21
Clinical manifestation of QTc prolongation, such as torsades de pointes ([2]; all treated patients): No clinical manifestation of QTc prolongation
Stomatitis duration, range ([2]; cycle 1): 5 to 39 days
Stomatitis median duration ([2]; cycle 1): 15 days
Stomatitis median onset ([2]; cycle 1): 14 days
Stomatitis onset, range ([2]; cycle 1): 3 to 20 days
Patients experiencing stomatitis grade 1–2 ([2]; cycle 1, overall): 12%
Patients experiencing stomatitis grade ≥3 ([2]; cycle 1, overall): 15%
Patients experiencing stomatitis of any grade ([2]; cycle 1, overall): 27%
Treatment-related hepatic or renal dysfunction ([2]; doses up to 90 mg/m^2 weekly and 50 mg/m^2 twice weekly): No grade 3 or greater treatment-related hepatic or renal dysfunction was reported
Time of death after first dose, range ([2]; eight deaths within 30 days): 11 to 30 days
Dose-limiting toxicity (DLT) ([2]; patients with advanced leukemia, both schedules): stomatitis
Abdominal pain, % of patients [2, 5]: 10%
Abdominal pain, No. of patients [2, 5]: 3
Anorexia, % of patients [2, 5]: 39%
Anorexia, No. of patients [2, 5]: 12
Diarrhea, % of patients [2, 5]: 39%
Diarrhea, No. of patients [2, 5]: 12
Dyspnea, No. of patients [2, 5]: 10
Fatigue, No. of patients [2, 5]: 14
Febrile neutropenia, % of patients [2, 5]: 0%
Febrile neutropenia, No. of patients [2, 5]: 0
Infection (20 individual adverse event terms), No. of patients [2, 5]: 10
Nausea, % of patients [2, 5]: 68%
Nausea, No. of patients [2, 5]: 21
Peripheral edema, % of patients [2, 5]: 29%
Peripheral edema, No. of patients [2, 5]: 9
Petechiae, % of patients [2, 5]: 19%
Petechiae, No. of patients [2, 5]: 6
Pleural effusion, % of patients [2, 5]: 16%
Pleural effusion, No. of patients [2, 5]: 5
Pyrexia, % of patients [2, 5]: 19%
Pyrexia, No. of patients [2, 5]: 6
Stomatitis, % of patients [2, 5]: 19%
Stomatitis, No. of patients [2, 5]: 6
Abdominal pain, % of patients [2, 6]: 3%
Abdominal pain, No. of patients [2, 6]: 1
Anorexia, % of patients [2, 6]: 0%
Anorexia, No. of patients [2, 6]: 0
Diarrhea, % of patients [2, 6]: 3%
Diarrhea, No. of patients [2, 6]: 1
Dyspnea, % of patients [2, 6]: 3%
Dyspnea, No. of patients [2, 6]: 1
Fatigue, % of patients [2, 6]: 0%
Fatigue, No. of patients [2, 6]: 0
Febrile neutropenia, No. of patients [2, 6]: 15
Infection (20 individual adverse event terms), No. of patients [2, 6]: 11
Nausea, % of patients [2, 6]: 3%
Nausea, No. of patients [2, 6]: 1
Peripheral edema, % of patients [2, 6]: 0%
Peripheral edema, No. of patients [2, 6]: 0
Petechiae, % of patients [2, 6]: 3%
Petechiae, No. of patients [2, 6]: 1
Pleural effusion, % of patients [2, 6]: 3%
Pleural effusion, No. of patients [2, 6]: 1
Pyrexia, No. of patients [2, 6]: 4
Stomatitis, % of patients [2, 6]: 19%
Stomatitis, No. of patients [2, 6]: 6
Time to recovery of peripheral absolute neutrophil counts to >1×10^9/l [2, 7]: 50 days
Time to recovery of platelets to ≥100×10^9/l [2, 7]: 28 days
Abdominal pain, No. of patients ([2]; weekly (n = 42), Grade 1 or 2): 11
Diarrhea, % of patients ([2]; weekly (n = 42), Grade 1 or 2): 52%
Diarrhea, No. of patients ([2]; weekly (n = 42), Grade 1 or 2): 22
Dyspnea, % of patients ([2]; weekly (n = 42), Grade 1 or 2): 31%
Fatigue, No. of patients ([2]; weekly (n = 42), Grade 1 or 2): 19
Febrile neutropenia, % of patients ([2]; weekly (n = 42), Grade 1 or 2): 0%
Febrile neutropenia, No. of patients ([2]; weekly (n = 42), Grade 1 or 2): 0
Infection (20 individual adverse event terms), % of patients ([2]; weekly (n = 42), Grade 1 or 2): 12%
Infection (20 individual adverse event terms), No. of patients ([2]; weekly (n = 42), Grade 1 or 2): 5
Nausea, % of patients ([2]; weekly (n = 42), Grade 1 or 2): 57%
Nausea, No. of patients ([2]; weekly (n = 42), Grade 1 or 2): 24
Peripheral edema, % of patients ([2]; weekly (n = 42), Grade 1 or 2): 36%
Peripheral edema, No. of patients ([2]; weekly (n = 42), Grade 1 or 2): 15
Petechiae, % of patients ([2]; weekly (n = 42), Grade 1 or 2): 19%
Petechiae, No. of patients ([2]; weekly (n = 42), Grade 1 or 2): 8
Pleural effusion, % of patients ([2]; weekly (n = 42), Grade 1 or 2): 21%
Pleural effusion, No. of patients ([2]; weekly (n = 42), Grade 1 or 2): 9
Pyrexia, No. of patients ([2]; weekly (n = 42), Grade 1 or 2): 10
Stomatitis, % of patients ([2]; weekly (n = 42), Grade 1 or 2): 10%
Stomatitis, No. of patients ([2]; weekly (n = 42), Grade 1 or 2): 4
Abdominal pain, % of patients ([2]; weekly (n = 42), Grade ≥3): 2%
Abdominal pain, No. of patients ([2]; weekly (n = 42), Grade ≥3): 1
Anorexia, % of patients ([2]; weekly (n = 42), Grade ≥3): 2%
Anorexia, No. of patients ([2]; weekly (n = 42), Grade ≥3): 1
Diarrhea, % of patients ([2]; weekly (n = 42), Grade ≥3): 2%
Diarrhea, No. of patients ([2]; weekly (n = 42), Grade ≥3): 1
Dyspnea, % of patients ([2]; weekly (n = 42), Grade ≥3): 0%
Dyspnea, No. of patients ([2]; weekly (n = 42), Grade ≥3): 0
Fatigue, % of patients ([2]; weekly (n = 42), Grade ≥3): 2%
Fatigue, No. of patients ([2]; weekly (n = 42), Grade ≥3): 1
Febrile neutropenia, No. of patients ([2]; weekly (n = 42), Grade ≥3): 28
Infection (20 individual adverse event terms), No. of patients ([2]; weekly (n = 42), Grade ≥3): 22
Nausea, % of patients ([2]; weekly (n = 42), Grade ≥3): 0%
Nausea, No. of patients ([2]; weekly (n = 42), Grade ≥3): 0
Peripheral edema, % of patients ([2]; weekly (n = 42), Grade ≥3): 2%
Peripheral edema, No. of patients ([2]; weekly (n = 42), Grade ≥3): 1
Petechiae, % of patients ([2]; weekly (n = 42), Grade ≥3): 0%
Petechiae, No. of patients ([2]; weekly (n = 42), Grade ≥3): 0
Pleural effusion, % of patients ([2]; weekly (n = 42), Grade ≥3): 2%
Pleural effusion, No. of patients ([2]; weekly (n = 42), Grade ≥3): 1
Pyrexia, % of patients ([2]; weekly (n = 42), Grade ≥3): 2%
Pyrexia, No. of patients ([2]; weekly (n = 42), Grade ≥3): 1
Stomatitis, % of patients ([2]; weekly (n = 42), Grade ≥3): 12%
Stomatitis, No. of patients ([2]; weekly (n = 42), Grade ≥3): 5
Patients with grade 3 stomatitis as DLT ([2]; weekly schedule): five
Average renal excretion of the total dose infused [3]: 2.35%
Half-maximal (50%) inhibitory concentration (IC50) (MV4-11 AML cell line): 0.0401 µg/mL
IC90 (MV4-11 AML cell line): 1 µM
Concentration in bone marrow relative to blood [4]: ~ 30 fold
Dependence of activity on p53 (p53): independent of p53
Bone marrow ablation compared with cytarabine (bone marrow): ablated bone marrow more potently than cytarabine
